Test results as given in ChEMBL document CHEMBL5724801, “EUbOPEN Chemogenomics Library - Multiplex” (2024).
Where “and” joins values, the source holds several entries; their conditions need not be identical. Equal entries are not always repeated.

Columns and labels:
HEK-293T = assay: Multiplex assay against HEK293T; assay type: toxicity, cell-based; details: human
Procedure, shortened: (§1)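 Live cells were stained at seeding with Hoechst33342, BioTracker Green Microtubule Cytoskeleton Dye, MitoTracker Red and Annexin V Alexa Fluor 680. Following compound addition, they were imaged on a CQ1 microscope at 37°C and 5% CO2 and gated by CellPathfinder machine learning into Hoechst high-intensity objects or normal cells, with normal cells split into healthy, pyknosed or fragmented nuclei and pyknosed cells into mitotic or apoptotic. Tubulin, mitochondrial-mass and membrane-permeability phenotypes are per cents of healthy-nucleus cells.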

U2OS = assay: Multiplex assay against U2OS; assay type: toxicity, cell-based; details: human; procedure, shortened: as §1
[1] = 24 h, 10 µM, compound concentration 10 uM
[2] = 48 h, 1 µM, compound concentration 1 uM
[3] = 48 h, 10 µM, compound concentration 10 uM
[4] = 12 h, 1 µM, compound concentration 1 uM
[5] = 12 h, 10 µM, compound concentration 10 uM
[6] = 24 h, 1 µM, compound concentration 1 uM

CCC(=O)OCC(=O)[C@@]1(OC(=O)CC)[C@@H](C)C[C@H]2[C@@H]3CCC4=CC(=O)C=C[C@]4(C)[C@@]3(Cl)[C@@H](O)C[C@@]21C [BECLOMETHASONE DIPROPIONATE]
Population Fragmented Nuclei (%) (HEK-293T; [1]): 13% and 5%
Population Healthy Nuclei (%) (HEK-293T; [1]): 65% and 71%
Population Hoechst High Intensity Objects (%) (HEK-293T; [1]): 11% and 9%
Population Membrane Permeable-Phenotype (%) (HEK-293T; [1]): 0%
Population Mitochondria Different-Phenotype (%) (HEK-293T; [1]): 89% and 97%
Population Mitotic Cells (%) (HEK-293T; [1]): 44% and 37%
Population Normal (%) (HEK-293T; [1]): 88% and 90%
Population Pyknosed Nuclei (%) (HEK-293T; [1]): 21% and 23%
Population Tubulin-Different-Phenotype (%) (HEK-293T; [1]): 73% and 43%
Total Cell Count (HEK-293T; [1]): 270 and 243
Population Apoptotic (%) (HEK-293T; [2]): 30% and 31%
Population Fragmented Nuclei (%) (HEK-293T; [2]): 11% and 12%
Population Healthy Nuclei (%) (HEK-293T; [2]): 78% and 79%
Population Hoechst High Intensity Objects (%) (HEK-293T; [2]): 4% and 3%
Population Membrane Permeable-Phenotype (%) (HEK-293T; [2]): 0%
Population Mitochondria Different-Phenotype (%) (HEK-293T; [2]): 28% and 32%
Population Mitotic Cells (%) (HEK-293T; [2]): 69% and 68%
Population Normal (%) (HEK-293T; [2]): 95% and 96%
Population Pyknosed Nuclei (%) (HEK-293T; [2]): 9% and 8%
Population Tubulin-Different-Phenotype (%) (HEK-293T; [2]): 18% and 17%
Total Cell Count (HEK-293T; [2]): 742 and 655
Population Apoptotic (%) (HEK-293T; [3]): 67% and 65%
Population Fragmented Nuclei (%) (HEK-293T; [3]): 14% and 12%
Population Healthy Nuclei (%) (HEK-293T; [3]): 72%
Population Hoechst High Intensity Objects (%) (HEK-293T; [3]): 5%
Population Membrane Permeable-Phenotype (%) (HEK-293T; [3]): 0%
Population Mitochondria Different-Phenotype (%) (HEK-293T; [3]): 72% and 90%
Population Mitotic Cells (%) (HEK-293T; [3]): 32% and 34%
Population Normal (%) (HEK-293T; [3]): 94%
Population Pyknosed Nuclei (%) (HEK-293T; [3]): 13% and 15%
Population Tubulin-Different-Phenotype (%) (HEK-293T; [3]): 43% and 62%
Total Cell Count (HEK-293T; [3]): 347 and 283
Population Apoptotic (%) (U2OS; [4]): 84% and 71%
Population Fragmented Nuclei (%) (U2OS; [4]): 23% and 18%
Population Healthy Nuclei (%) (U2OS; [4]): 64% and 75%
Population Hoechst High Intensity Objects (%) (U2OS; [4]): 1% and 0%
Population Membrane Permeable-Phenotype (%) (U2OS; [4]): 11% and 13%
Population Mitochondria Different-Phenotype (%) (U2OS; [4]): 4% and 8%
Population Mitotic Cells (%) (U2OS; [4]): 15% and 28%
Population Normal (%) (U2OS; [4]): 98% and 99%
Population Pyknosed Nuclei (%) (U2OS; [4]): 12% and 6%
Population Tubulin-Different-Phenotype (%) (U2OS; [4]): 6% and 4%
Total Cell Count (U2OS; [4]): 160 and 111
Population Apoptotic (%) (U2OS; [5]): 65% and 68%
Population Healthy Nuclei (%) (U2OS; [5]): 40% and 69%
Population Hoechst High Intensity Objects (%) (U2OS; [5]): 4%
Population Membrane Permeable-Phenotype (%) (U2OS; [5]): 67% and 48%
Population Mitochondria Different-Phenotype (%) (U2OS; [5]): 73% and 97%
Population Mitotic Cells (%) (U2OS; [5]): 34% and 31%
Population Normal (%) (U2OS; [5]): 95%
Population Pyknosed Nuclei (%) (U2OS; [5]): 17% and 18%
Population Tubulin-Different-Phenotype (%) (U2OS; [5]): 80% and 97%
Total Cell Count (U2OS; [5]): 176 and 109
Population Apoptotic (%) (U2OS; [6]): 78% and 87%
Population Fragmented Nuclei (%) (U2OS; [6]): 21% and 15%
Population Healthy Nuclei (%) (U2OS; [6]): 67% and 71%
Population Hoechst High Intensity Objects (%) (U2OS; [6]): 2% and 0%
Population Membrane Permeable-Phenotype (%) (U2OS; [6]): 2% and 6%
Population Mitochondria Different-Phenotype (%) (U2OS; [6]): 4% and 5%
Population Mitotic Cells (%) (U2OS; [6]): 21% and 12%
Population Normal (%) (U2OS; [6]): 97% and 99%
Population Pyknosed Nuclei (%) (U2OS; [6]): 10% and 13%
Population Tubulin-Different-Phenotype (%) (U2OS; [6]): 1% and 3%
Total Cell Count (U2OS; [6]): 217 and 123
Population Apoptotic (%) (U2OS; [1]): 74% and 64%
Population Fragmented Nuclei (%) (U2OS; [1]): 35% and 12%
Population Healthy Nuclei (%) (U2OS; [1]): 45% and 69%
Population Hoechst High Intensity Objects (%) (U2OS; [1]): 3% and 9%
Population Membrane Permeable-Phenotype (%) (U2OS; [1]): 40% and 43%
Population Mitochondria Different-Phenotype (%) (U2OS; [1]): 72% and 86%
Population Mitotic Cells (%) (U2OS; [1]): 25% and 35%
Population Normal (%) (U2OS; [1]): 96% and 90%
Population Pyknosed Nuclei (%) (U2OS; [1]): 18% and 17%
Population Tubulin-Different-Phenotype (%) (U2OS; [1]): 66% and 76%
Total Cell Count (U2OS; [1]): 174 and 106
Population Apoptotic (%) (U2OS; [2]): 91% and 85%
Population Fragmented Nuclei (%) (U2OS; [2]): 22% and 10%
Population Healthy Nuclei (%) (U2OS; [2]): 68% and 75%
Population Hoechst High Intensity Objects (%) (U2OS; [2]): 2%
Population Membrane Permeable-Phenotype (%) (U2OS; [2]): 5% and 8%
Population Mitochondria Different-Phenotype (%) (U2OS; [2]): 2% and 5%
Population Mitotic Cells (%) (U2OS; [2]): 8% and 14%
Population Normal (%) (U2OS; [2]): 97%
Population Pyknosed Nuclei (%) (U2OS; [2]): 9% and 14%
Population Tubulin-Different-Phenotype (%) (U2OS; [2]): 2% and 3%
Total Cell Count (U2OS; [2]): 268 and 152
Population Apoptotic (%) (U2OS; [3]): 80% and 70%
Population Fragmented Nuclei (%) (U2OS; [3]): 36% and 21%
Population Healthy Nuclei (%) (U2OS; [3]): 47% and 65%
Population Hoechst High Intensity Objects (%) (U2OS; [3]): 4% and 6%
Population Membrane Permeable-Phenotype (%) (U2OS; [3]): 20% and 16%
Population Mitochondria Different-Phenotype (%) (U2OS; [3]): 26% and 36%
Population Mitotic Cells (%) (U2OS; [3]): 20% and 29%
Population Normal (%) (U2OS; [3]): 95% and 93%
Population Pyknosed Nuclei (%) (U2OS; [3]): 15% and 13%
Population Tubulin-Different-Phenotype (%) (U2OS; [3]): 14% and 10%
Total Cell Count (U2OS; [3]): 199 and 131
